Reference: ChEMBL document CHEMBL3751756, “Hydroxylated chalcones with dual properties: Xanthine oxidase inhibitors and radical scavengers” (Bioorg Med Chem, 2016)

Experiments:
[1] = target: Xanthine dehydrogenase/oxidase (Bos taurus, UniProt P80457); assay: Inhibition of bovine xanthine oxidase assessed as conversion of xanthine to uric acid by spectroscopic analysis
Method in brief: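 XO suspended in 20 mM phosphate pH 7.5, added to xanthine (final 46 μM; final enzyme 39 μg/mL); uric acid formation followed at 295 nm for 5 min. Eleven inhibitor concentrations bracketing the IC50; rates by linear regression of absorbance vs time, fitted to a three-parameter logistic to give IC50.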

[2] = Antioxidant activity assessed as DPPH radical scavenging activity by measuring remaining DPPH level at 20 uM after 30 mins by plate reader analysis; type: physicochemical; details: 0.5 h
Method in brief: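 DPPH (0.2 mM in ethanol, 50 μL freshly prepared) mixed with 150 μL test compound in ethanol, 5–50 μM range; 30 min at room temperature in dark; loss of absorbance at 517 nm read. Scavenging activity = (1 − A_test/A_control) × 100%, control lacking scavenger; reported activity taken at 20 µM compound.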

[3] = Cytoprotective activity against amyloid beta-induced oxidative stress in mouse Neuro2a cells assessed as cell viability at 250 uM after 6 hrs by MTT assay; type: functional; details: N2a, read-out: Activity
Method in brief: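 Murine Neuro-2A cells in DMEM with 10% FBS and penicillin-streptomycin, 37°C, 5% CO2; trypsinized ≤1 min, seeded 2,000–4,000 cells/mL, 6 h. Then added 10 μL of 250 μM compound (stock), 15 μL of 833 μM Aβ 25–35 (stock), and MTT (5 mg/mL); 6 h, then SDS/DMF extraction buffer 6 h at 37°C in dark; A570 as percent of unstressed control.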

Sequence of Xanthine dehydrogenase/oxidase (P80457 whole entry): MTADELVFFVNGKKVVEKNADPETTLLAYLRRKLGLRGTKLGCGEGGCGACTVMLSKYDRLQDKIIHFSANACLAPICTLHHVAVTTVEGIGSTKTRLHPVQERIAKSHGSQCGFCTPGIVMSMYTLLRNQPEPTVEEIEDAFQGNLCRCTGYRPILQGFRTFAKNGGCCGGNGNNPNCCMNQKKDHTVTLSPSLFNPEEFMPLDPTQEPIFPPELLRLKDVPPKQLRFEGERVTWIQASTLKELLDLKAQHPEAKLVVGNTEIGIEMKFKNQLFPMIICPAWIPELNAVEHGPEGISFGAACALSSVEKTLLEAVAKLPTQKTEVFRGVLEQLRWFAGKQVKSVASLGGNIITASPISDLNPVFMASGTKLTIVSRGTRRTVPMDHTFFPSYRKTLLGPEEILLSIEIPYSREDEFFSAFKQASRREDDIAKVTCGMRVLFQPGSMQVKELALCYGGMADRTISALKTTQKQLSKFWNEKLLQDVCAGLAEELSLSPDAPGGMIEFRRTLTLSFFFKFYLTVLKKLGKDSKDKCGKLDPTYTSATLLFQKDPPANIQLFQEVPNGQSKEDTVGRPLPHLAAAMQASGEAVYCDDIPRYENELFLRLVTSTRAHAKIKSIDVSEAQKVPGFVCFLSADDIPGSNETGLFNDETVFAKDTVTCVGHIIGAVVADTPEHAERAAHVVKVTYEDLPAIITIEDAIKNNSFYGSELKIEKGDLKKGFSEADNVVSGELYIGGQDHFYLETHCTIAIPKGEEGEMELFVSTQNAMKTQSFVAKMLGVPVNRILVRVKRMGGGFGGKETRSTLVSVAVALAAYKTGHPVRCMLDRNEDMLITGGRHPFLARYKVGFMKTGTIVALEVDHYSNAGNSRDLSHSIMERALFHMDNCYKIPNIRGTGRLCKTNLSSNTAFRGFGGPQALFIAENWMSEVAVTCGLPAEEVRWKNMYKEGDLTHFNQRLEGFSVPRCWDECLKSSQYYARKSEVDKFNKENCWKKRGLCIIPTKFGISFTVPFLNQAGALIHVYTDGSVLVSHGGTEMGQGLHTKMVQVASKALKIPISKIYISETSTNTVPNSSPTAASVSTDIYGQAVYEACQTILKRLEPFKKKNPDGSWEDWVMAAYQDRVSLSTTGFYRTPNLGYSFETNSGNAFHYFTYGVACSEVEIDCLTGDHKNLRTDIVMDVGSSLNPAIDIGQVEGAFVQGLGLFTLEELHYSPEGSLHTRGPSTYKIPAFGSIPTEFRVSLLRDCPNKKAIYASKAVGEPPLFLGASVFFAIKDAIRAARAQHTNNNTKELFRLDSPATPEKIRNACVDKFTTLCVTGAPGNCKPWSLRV

IC50 ([1]; read-out: IC50) [µM]	Activity [2] [%]	IC50 [1]	Compound	viability at 250 µM [3] [%]
27	0.5	–	O=C(/C=C/c1cccc(O)c1)c1ccc(O)cc1O	6.9
17	91	–	O=C(/C=C/c1ccc(O)c(O)c1)c1cc(O)ccc1O	46
1.2	92	–	O=C(/C=C/c1ccc(O)c(O)c1)c1ccc(O)c(O)c1O	118
3	77	–	O=C(/C=C/c1ccc(O)c(O)c1)c1ccc(O)c(O)c1	40
35	90	–	O=C(/C=C/c1ccc(O)c(O)c1)c1c(O)cccc1O	28
1.3	90	–	O=C(/C=C/c1ccc(O)c(O)c1)c1ccc(O)cc1O [BUTEIN]	71

Further lines, the compound ahead of its results:

Compound	IC50 ([1]; read-out: IC50) [µM]	Activity [2] [%]	IC50 [1]	viability at 250 µM [3] [%]
O=C(/C=C/c1ccc(O)c(O)c1)c1cccc(O)c1	5.3	82	–	35
O=C(/C=C/c1ccc(O)c(O)c1)c1ccccc1	53	90	–	4.3
O=C(/C=C/c1ccccc1O)c1ccccc1	–	-0.6	Not Active	3
O=C(/C=C/c1ccc(O)c(O)c1)c1cc(O)cc(O)c1	6.5	84	–	26
O=C(/C=C/c1ccccc1)c1cccc(O)c1	–	0.2	Not Active	5.9
O=C(/C=C/c1ccc(O)c(O)c1)c1ccc(O)cc1	4.3	42	–	28
O=C(/C=C/c1cccc(O)c1O)c1ccc(O)c(O)c1	93	70	–	46
O=C(/C=C/c1cc(O)ccc1O)c1ccc(O)c(O)c1	8.6	86	–	70
O=C(/C=C/c1ccc(O)c(O)c1O)c1ccc(O)c(O)c1O	5.5	82	–	91
O=C(/C=C/c1ccc(O)c(O)c1O)c1ccc(O)c(O)c1	18	57	–	51
O=C(/C=C/c1ccccc1)c1ccc(O)cc1O [2',4'-DIHYDROXYCHALCONE]	–	-3	Not Active	3.9
O=C(/C=C/c1ccccc1)c1ccccc1O [2'-HYDROXYCHALCONE]	–	6.7	Not Active	1.7
O=C(/C=C/c1ccccc1)c1ccc(O)cc1 [4'-HYDROXYCHALCONE]	–	-1.4	Not Active	1.4
O=C(/C=C/c1ccc(O)cc1)c1ccccc1 [4-HYDROXYCHALCONE]	290	-9.1	–	0
